Test results from ChEMBL document CHEMBL2390927, “Design, synthesis and antimicrobial evaluation of novel benzimidazole type of Fluconazole analogues and their synergistic effects with Chloromycin, Norfloxacin and Fluconazole” (2013).
In brackets after ≈: the same amount, converted by molar mass.

Tests used:
Bacillus subtilis [1] = assay: Potentiation of chloromycin-induced antibacterial activity against Bacillus subtilis ATCC 21216 at 4 times MIC after 24 hrs by two-fold serial dilution method; format: functional
Bacillus [2] = assay: Potentiation of chloromycin-induced antibacterial activity against Bacillus proteus ATCC 13315 at 2 times MIC after 24 hrs by two-fold serial dilution method; format: functional
Saccharomyces cerevisiae [3] = assay: Antifungal activity against Saccharomyces cerevisiae after 24 hrs by two-fold serial dilution method; format: functional
Outline: (§1)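 Spore suspension in sterile distilled water from one-day-old cultures on Sabouraud agar, final 1–5 × 10³ spore mL⁻¹. Compound stocks diluted in sterile RPMI 1640 as two-fold serial dilutions in microdilution plates. MIC is the lowest concentration completely inhibiting growth. Growth monitored visually and spectrophotometrically, in triplicate.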

Micrococcus luteus [4] = assay: Antibacterial activity against Micrococcus luteus ATCC 4698 after 24 hrs by two-fold serial dilution method; format: functional; conditions: ATCC 4698, 24 h
Outline: (§2)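 MIC taken as the lowest concentration giving complete growth inhibition, by standard two-fold serial dilution in 96-well plates following NCCLS. Stocks in DMSO, diluted in Mueller–Hinton broth. Inoculum adjusted with sterile saline to 1 × 10⁵ CFU. DMSO with inoculum and no drug served as solvent control. Growth read visually and spectrophotometrically, in triplicate.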

Staphylococcus aureus [5] = assay: Antibacterial activity against Staphylococcus aureus ATCC 6538 after 24 hrs by two-fold serial dilution method; format: functional; conditions: ATCC 6538, 24 h
Bacillus [6] = assay: Potentiation of norfloxacin-induced antibacterial activity against Bacillus proteus ATCC 13315 at 2 times MIC after 24 hrs by two-fold serial dilution method; format: functional
Candida [7] = assay: Antifungal activity against Candida mycoderma after 24 hrs by two-fold serial dilution method; format: functional; outline: as §1
Staphylococcus aureus [8] = assay: Potentiation of norfloxacin-induced antibacterial activity against Staphylococcus aureus ATCC 6538 at MIC after 24 hrs by two-fold serial dilution method; format: functional
Saccharomyces cerevisiae [9] = assay: Potentiation of fluconazole-induced antifungal activity against Saccharomyces cerevisiae at 4 times MIC after 24 hrs by two-fold serial dilution method; format: functional
Salmonella typhi [10] = assay: Potentiation of norfloxacin-induced antibacterial activity against Bacillus typhi at 4 times MIC after 24 hrs by two-fold serial dilution method; format: functional, Salmonella enterica subsp. enterica serovar Typhi
Escherichia coli [11] = assay: Potentiation of chloromycin-induced antibacterial activity against Escherichia coli JM109 at MIC after 24 hrs by two-fold serial dilution method; format: functional
Candida albicans [12] = assay: Antifungal activity against Candida albicans ATCC 76615 after 24 hrs by two-fold serial dilution method; format: functional; conditions: ATCC 76615, 24 h; outline: as §1
Salmonella typhi [13] = assay: Antibacterial activity against Bacillus typhi after 24 hrs by two-fold serial dilution method; format: functional, Salmonella enterica subsp. enterica serovar Typhi; conditions: Salmonella enterica
Outline: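 Two-fold serial dilution in 96-well plates following NCCLS; compounds dissolved in DMSO as stocks, then diluted in Mueller-Hinton broth; bacterial suspension adjusted with sterile saline to 1 × 10⁵ CFU; MIC taken as lowest concentration completely inhibiting growth, monitored visually and spectrophotometrically; DMSO-plus-inoculum well as solvent control; triplicate.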

Staphylococcus aureus [14] = assay: Potentiation of chloromycin-induced antibacterial activity against Staphylococcus aureus ATCC 6538 at MIC after 24 hrs by two-fold serial dilution method; format: functional
Bacillus subtilis [15] = assay: Potentiation of norfloxacin-induced antibacterial activity against Bacillus subtilis ATCC 21216 at 2 times MIC after 24 hrs by two-fold serial dilution method; format: functional
Candida albicans [16] = assay: Potentiation of fluconazole-induced antifungal activity against Candida albicans ATCC 76615 at 4 times MIC after 24 hrs by two-fold serial dilution method; format: functional
Cyberlindnera jadinii [17] = assay: Antifungal activity against Candida utilis after 24 hrs by two-fold serial dilution method; format: functional; conditions: Williopsis jadinii; outline: as §1
Staphylococcus aureus [18] = assay: Antibacterial activity against methicillin-resistant Staphylococcus aureus N315 after 24 hrs by two-fold serial dilution method; format: functional; conditions: N315, 24 h
Escherichia coli [19] = assay: Antibacterial activity against Escherichia coli JM109 after 24 hrs by two-fold serial dilution method; format: functional; conditions: JM109, 24 h
Bacillus subtilis [20] = assay: Antibacterial activity against Bacillus subtilis ATCC 21216 after 24 hrs by two-fold serial dilution method; format: functional; conditions: ATCC 21216, 24 h; outline: as §2
Micrococcus luteus [21] = assay: Potentiation of chloromycin-induced antibacterial activity against Micrococcus luteus ATCC 4698 at 2 times MIC after 24 hrs by two-fold serial dilution method; format: functional
Micrococcus luteus [22] = assay: Potentiation of norfloxacin-induced antibacterial activity against Micrococcus luteus ATCC 4698 at 2 times MIC after 24 hrs by two-fold serial dilution method; format: functional
Bacillus [23] = assay: Antibacterial activity against Bacillus proteus ATCC 13315 after 24 hrs by two-fold serial dilution method; format: functional; conditions: ATCC 13315, 24 h; outline: as §2
Aspergillus flavus [24] = assay: Antifungal activity against Aspergillus flavus after 24 hrs by two-fold serial dilution method; format: functional; outline: as §1
Pseudomonas aeruginosa [25] = assay: Potentiation of chloromycin-induced antibacterial activity against Pseudomonas aeruginosa ATCC 27853 at 2 times MIC after 24 hrs by two-fold serial dilution method; format: functional
Cyberlindnera jadinii [26] = assay: Potentiation of fluconazole-induced antifungal activity against Candida utilis at 8 times MIC after 24 hrs by two-fold serial dilution method; format: functional
Escherichia coli [27] = assay: Potentiation of norfloxacin-induced antibacterial activity against Escherichia coli JM109 at 2 times MIC after 24 hrs by two-fold serial dilution method; format: functional
Candida [28] = assay: Potentiation of fluconazole-induced antifungal activity against Candida mycoderma at 4 times MIC after 24 hrs by two-fold serial dilution method; format: functional
Pseudomonas aeruginosa [29] = assay: Potentiation of norfloxacin-induced antibacterial activity against Pseudomonas aeruginosa ATCC 27853 at 2 times MIC after 24 hrs by two-fold serial dilution method; format: functional
Aspergillus flavus [30] = assay: Potentiation of fluconazole-induced antifungal activity against Aspergillus flavus at 4 times MIC after 24 hrs by two-fold serial dilution method; format: functional
Salmonella typhi [31] = assay: Potentiation of chloromycin-induced antibacterial activity against Bacillus typhi at 4 times MIC after 24 hrs by two-fold serial dilution method; format: functional, Salmonella enterica subsp. enterica serovar Typhi
Pseudomonas aeruginosa [32] = assay: Antibacterial activity against Pseudomonas aeruginosa ATCC 27853 after 24 hrs by two-fold serial dilution method; format: functional; conditions: ATCC 27853, 24 h; outline: as §2

SMILES: Fc1ccc(CN(Cc2nc3ccccc3[nH]2)c2cc(C(F)(F)F)cc(C(F)(F)F)c2)c(F)c1
- fractional inhibitory concentration index (FICI) (Bacillus subtilis [1]): 0.375
- fractional inhibitory concentration index (FICI) (Bacillus [2]): 0.25
- MIC (Saccharomyces cerevisiae [3]): 16 mg/L (≈ 33 µM)
- MIC (Micrococcus luteus [4]): 8 mg/L (≈ 16.5 µM)
- MIC (Staphylococcus aureus [5]): 8 mg/L (≈ 16.5 µM)
- fractional inhibitory concentration index (FICI) (Bacillus [6]): 0.25
- MIC (Candida [7]): 32 mg/L (≈ 65.9 µM)
- fractional inhibitory concentration index (FICI) (Staphylococcus aureus [8]): 0.25
- fractional inhibitory concentration index (FICI) (Saccharomyces cerevisiae [9]): 0.375
- fractional inhibitory concentration index (FICI) (Salmonella typhi [10]): 0.25
- fractional inhibitory concentration index (FICI) (Escherichia coli [11]): 0.25
- MIC (Candida albicans [12]): 16 mg/L (≈ 33 µM)
- MIC (Salmonella typhi [13]): 32 mg/L (≈ 65.9 µM)
- fractional inhibitory concentration index (FICI) (Staphylococcus aureus [14]): 0.25
- fractional inhibitory concentration index (FICI) (Bacillus subtilis [15]): 0.25
- fractional inhibitory concentration index (FICI) (Candida albicans [16]): 0.25
- MIC (Cyberlindnera jadinii [17]): 32 mg/L (≈ 65.9 µM)
- MIC (Staphylococcus aureus [18]): 32 mg/L (≈ 65.9 µM)
- MIC (Escherichia coli [19]): 16 mg/L (≈ 33 µM)
- MIC (Bacillus subtilis [20]): 16 mg/L (≈ 33 µM)
- fractional inhibitory concentration index (FICI) (Micrococcus luteus [21]): 0.5
- fractional inhibitory concentration index (FICI) (Micrococcus luteus [22]): 0.375
- MIC (Bacillus [23]): 16 mg/L (≈ 33 µM)
- MIC (Aspergillus flavus [24]): 16 mg/L (≈ 33 µM)
- fractional inhibitory concentration index (FICI) (Pseudomonas aeruginosa [25]): 0.25
- fractional inhibitory concentration index (FICI) (Cyberlindnera jadinii [26]): 0.5
- fractional inhibitory concentration index (FICI) (Escherichia coli [27]): 0.375
- fractional inhibitory concentration index (FICI) (Candida [28]): 0.25
- fractional inhibitory concentration index (FICI) (Pseudomonas aeruginosa [29]): 0.375
- fractional inhibitory concentration index (FICI) (Aspergillus flavus [30]): 0.375
- fractional inhibitory concentration index (FICI) (Salmonella typhi [31]): 0.25
- MIC (Pseudomonas aeruginosa [32]): 16 mg/L (≈ 33 µM)
